The values below come from publication PMC8485830 (ChemistryOpen, 2021).

Holding throughout (assay): activity assay, unused NAD+ converted to a fluorescent compound
Type in all cases: biochemical

In one experiment the target is T1, PARP4 (Homo sapiens, UniProt Q9UKK3).
T1 sequence (Q9UKK3 242-573 limits assumed): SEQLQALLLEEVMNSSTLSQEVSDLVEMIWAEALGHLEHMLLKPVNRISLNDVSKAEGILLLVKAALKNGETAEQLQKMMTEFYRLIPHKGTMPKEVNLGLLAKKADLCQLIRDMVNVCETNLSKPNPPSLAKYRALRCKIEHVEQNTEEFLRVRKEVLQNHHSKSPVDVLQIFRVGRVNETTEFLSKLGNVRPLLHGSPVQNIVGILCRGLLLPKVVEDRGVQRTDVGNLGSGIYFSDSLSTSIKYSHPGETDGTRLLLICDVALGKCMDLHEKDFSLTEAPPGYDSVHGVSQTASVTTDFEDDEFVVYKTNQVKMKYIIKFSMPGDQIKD
Summed up: (§1)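 PARP3 or PARP4 was expressed as an N-terminal His-tag construct in E. coli Rosetta2 (DE3) in autoinduction TB medium, overnight at 18 °C. It was purified by Ni-affinity followed by size-exclusion chromatography. Activity was read by converting residual NAD+ to a fluorescent product. Inhibitor was tested as half-log dilutions, with reactions in quadruplicate. IC50 was fitted with a four-variable sigmoidal dose–response curve.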

In another experiment the target is T2, PARP12 (Homo sapiens, UniProt Q9H0J9).
T2 sequence (Q9H0J9 489-684 limits assumed): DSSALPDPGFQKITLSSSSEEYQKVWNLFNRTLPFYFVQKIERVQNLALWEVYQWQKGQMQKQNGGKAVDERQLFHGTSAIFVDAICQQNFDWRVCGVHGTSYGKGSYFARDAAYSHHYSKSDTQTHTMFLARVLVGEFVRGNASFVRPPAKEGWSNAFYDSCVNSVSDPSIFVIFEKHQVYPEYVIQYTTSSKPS
Summed up:
(§2)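 Human PARP12 or PARP16 carrying an N-terminal His tag was expressed in E. coli Rosetta2 (DE3) in autoinduction TB medium, overnight at 18 °C. It was purified by Ni-affinity and size-exclusion chromatography, then the His tag was cleaved with TEV protease. Unused NAD+ was converted to a fluorescent compound. Test compound was given in half-log dilutions, in quadruplicate. IC50 came from a four-variable sigmoidal dose–response fit.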

The next experiment addresses T3, PARP16 (Homo sapiens, UniProt Q8N5Y8).
T3 sequence (Q8N5Y8 5-279 limits assumed): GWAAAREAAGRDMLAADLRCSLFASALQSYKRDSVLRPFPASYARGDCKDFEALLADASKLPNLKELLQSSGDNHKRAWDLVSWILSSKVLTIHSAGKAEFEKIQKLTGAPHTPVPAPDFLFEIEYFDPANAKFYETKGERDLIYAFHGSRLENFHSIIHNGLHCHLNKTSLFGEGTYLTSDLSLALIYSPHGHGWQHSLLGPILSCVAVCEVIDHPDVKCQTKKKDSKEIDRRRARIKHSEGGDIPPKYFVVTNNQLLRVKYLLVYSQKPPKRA
Summed up: as §2

The target in another experiment is T4, PARP3 (Homo sapiens, UniProt Q9Y6F1).
T4 sequence (Q9Y6F1 1-533): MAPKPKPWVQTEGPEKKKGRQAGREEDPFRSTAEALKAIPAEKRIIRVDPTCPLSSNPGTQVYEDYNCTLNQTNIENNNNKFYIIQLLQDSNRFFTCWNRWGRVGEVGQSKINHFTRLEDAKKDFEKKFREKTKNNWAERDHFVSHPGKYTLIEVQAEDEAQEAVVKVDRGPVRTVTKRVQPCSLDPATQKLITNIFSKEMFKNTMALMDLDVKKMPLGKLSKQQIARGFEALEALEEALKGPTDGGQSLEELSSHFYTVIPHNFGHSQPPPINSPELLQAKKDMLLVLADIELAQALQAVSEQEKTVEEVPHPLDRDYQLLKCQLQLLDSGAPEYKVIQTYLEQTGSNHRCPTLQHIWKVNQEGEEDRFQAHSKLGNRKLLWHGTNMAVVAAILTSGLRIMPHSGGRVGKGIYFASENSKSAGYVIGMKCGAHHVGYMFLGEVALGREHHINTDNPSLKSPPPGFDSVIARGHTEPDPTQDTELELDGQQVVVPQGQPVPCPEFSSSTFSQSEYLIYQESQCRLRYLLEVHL
Summed up: as §1

The term IC50 denotes the concentration that inhibits the measured activity by half. The low end stands for greater potency in that assay, the high end for weaker potency in that assay.

In the case of `N#Cc1ccc(Oc2ccc(C(N)=O)cc2)cc1` [compound 10, 4‐(4‐cyanophenoxy)benzamide], the IC50 on PARP4 is over 100 µM; at PARP12 it was over 10 µM; at PARP16 it was over 10 µM; at PARP3, over 100 µM.

Regarding `NC(=O)c1ccc(Oc2cccc(C(N)=O)c2)cc1` [compound 20, 3‐(4‐carbamoylphenoxy)benzamide], the IC50 on PARP4 was 7 µM; at PARP12, over 10 µM; against PARP16, over 10 µM; against PARP3 it was over 100 µM.
